Measured values published in ChEMBL document CHEMBL4038321, “Design, Synthesis, and Pharmacokinetics of a Bone-Targeting Dual-Action Prodrug for the Treatment of Osteoporosis” (J Med Chem, 2017).

Columns and labels:
Liver [1] = assay: Drug uptake in Sprague-Dawley rat liver at 1.8 uCi, iv administered as bolus dose after 14 days; format: ADME, organism-based; conditions: in vivo, 336 h
Outline: (§1)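 Female Sprague Dawley rats, about 13 weeks old, in five groups of three. Single IV tail-vein bolus of mixed 3H-conjugate (8.90 µCi/rat) and 14C-conjugate (1.77 µCi/rat), total dose 5.0 mg/kg. Vehicle was 10% Poloxamer 188, brought to pH 8.0 with NaHCO3, then diluted with an equal volume of PBS. Groups were killed at 6 h, 1, 7, 14 and 28 days. Tissues and femurs were incinerated in a biological oxidizer. Values are % of administered dose, with skeleton taken as 8% of body weight, averaged over three rats.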

Spleen [2] = assay: Drug uptake in Sprague-Dawley rat spleen at 1.8 uCi, iv administered as bolus dose after 7 days; format: ADME, organism-based; conditions: in vivo, 168 h
Outline: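 Female Sprague Dawley rats, about 13 weeks old on arrival, in five groups of three. Single IV tail-vein bolus of mixed [3H]- and [14C]-labelled conjugate (8.90 and 1.77 µCi/rat), total 5.0 mg/kg. Vehicle was 10% Poloxamer 188 adjusted to pH 8.0 with NaHCO3, then diluted with an equal volume of PBS. Groups killed at 6 h, 1, 7, 14 and 28 days. Spleen radioactivity measured by oxidizer incineration and reported as percent of administered dose, averaged over three rats.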

Brain [3] = assay: Drug uptake in Sprague-Dawley rat brain at 1.8 uCi, iv administered as bolus dose after 6 hrs; format: ADME, organism-based; conditions: in vivo; outline: as §1
Rattus norvegicus [4] = assay: Toxicity in Sprague-Dawley rat assessed as unusual reaction at 1.8 uCi, iv administered as bolus dose after 28 dyas; format: organism-based; conditions: in vivo
Outline: (§2)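 Same dual-label study: female Sprague Dawley rats got one IV tail-vein bolus of [3H] (8.90 µCi) plus [14C] (1.77 µCi) conjugate, total 5.0 mg/kg, in Poloxamer 188/PBS vehicle at pH 8.0. Groups of three were sacrificed up to 28 days after dosing.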

Kidney [5] = assay: Drug uptake in Sprague-Dawley rat kidney at 1.8 uCi, iv administered as bolus dose after 14 days; format: ADME, organism-based; conditions: in vivo, 336 h; outline: as §1
Kidney [6] = assay: Drug uptake in Sprague-Dawley rat kidney at 1.8 uCi, iv administered as bolus dose after 7 days; format: ADME, organism-based; conditions: in vivo, 168 h; outline: as §1
Heart [7] = assay: Drug uptake in Sprague-Dawley rat heart at 1.8 uCi, iv administered as bolus dose after 6 hrs; format: ADME, organism-based; conditions: in vivo; outline: as §1
Liver [8] = assay: Drug uptake in Sprague-Dawley rat liver at 1.8 uCi, iv administered as bolus dose after 6 hrs; format: ADME, organism-based; conditions: in vivo; outline: as §1
Bone [9] = assay: Drug uptake in Sprague-Dawley rat bone at 1.8 uCi, iv administered as bolus dose after 6 hrs; format: ADME, organism-based, Bone element; conditions: in vivo; outline: as §1
Rattus norvegicus [10] = assay: Toxicity in Sprague-Dawley rat assessed as behavioral change at 1.8 uCi, iv administered as bolus dose after 28 dyas; format: organism-based; conditions: in vivo; outline: as §2
Bone [11] = assay: Drug uptake in Sprague-Dawley rat bone at 1.8 uCi, iv administered as bolus dose after 14 days; format: ADME, organism-based, Bone element; conditions: in vivo, 336 h; outline: as §1
Bone [12] = assay: Drug uptake in Sprague-Dawley rat bone at 1.8 uCi, iv administered as bolus dose after 28 days; format: ADME, organism-based, Bone element; conditions: in vivo, 672 h; outline: as §1
Spleen [13] = assay: Drug uptake in Sprague-Dawley rat spleen at 1.8 uCi, iv administered as bolus dose after 1 day; format: ADME, organism-based; conditions: in vivo, 24 h; outline: as §1
Liver [14] = assay: Drug uptake in Sprague-Dawley rat liver at 1.8 uCi, iv administered as bolus dose after 7 days; format: ADME, organism-based; conditions: in vivo, 168 h; outline: as §1
Kidney [15] = assay: Drug uptake in Sprague-Dawley rat kidney at 1.8 uCi, iv administered as bolus dose after 6 hrs; format: ADME, organism-based; conditions: in vivo; outline: as §1
Liver [16] = assay: Drug uptake in Sprague-Dawley rat liver at 1.8 uCi, iv administered as bolus dose after 28 days; format: ADME, organism-based; conditions: in vivo, 672 h; outline: as §1
Heart [17] = assay: Drug uptake in Sprague-Dawley rat heart at 1.8 uCi, iv administered as bolus dose after 1 day; format: ADME, organism-based; conditions: in vivo, 24 h; outline: as §1
Brain [18] = assay: Drug uptake in Sprague-Dawley rat brain at 1.8 uCi, iv administered as bolus dose after 1 day; format: ADME, organism-based; conditions: in vivo, 24 h; outline: as §1
Spleen [19] = assay: Drug uptake in Sprague-Dawley rat spleen at 1.8 uCi, iv administered as bolus dose after 14 days; format: ADME, organism-based; conditions: in vivo, 336 h; outline: as §1
Kidney [20] = assay: Drug uptake in Sprague-Dawley rat kidney at 1.8 uCi, iv administered as bolus dose after 28 days; format: ADME, organism-based; conditions: in vivo, 672 h; outline: as §1
Liver [21] = assay: Drug uptake in Sprague-Dawley rat liver at 1.8 uCi, iv administered as bolus dose after 1 day; format: ADME, organism-based; conditions: in vivo, 24 h; outline: as §1
Spleen [22] = assay: Drug uptake in Sprague-Dawley rat spleen at 1.8 uCi, iv administered as bolus dose after 28 days; format: ADME, organism-based; conditions: in vivo, 672 h; outline: as §1
Bone [23] = assay: Drug uptake in Sprague-Dawley rat bone at 1.8 uCi, iv administered as bolus dose after 7 days; format: ADME, organism-based, Bone element; conditions: in vivo, 168 h; outline: as §1
Spleen [24] = assay: Drug uptake in Sprague-Dawley rat spleen at 1.8 uCi, iv administered as bolus dose after 6 hrs; format: ADME, organism-based; conditions: in vivo; outline: as §1
Bone [25] = assay: Drug uptake in Sprague-Dawley rat bone at 1.8 uCi, iv administered as bolus dose after 1 day; format: ADME, organism-based, Bone element; conditions: in vivo, 24 h; outline: as §1
Kidney [26] = assay: Drug uptake in Sprague-Dawley rat kidney at 1.8 uCi, iv administered as bolus dose after 1 day; format: ADME, organism-based; conditions: in vivo, 24 h; outline: as §1

CCOC(=O)CCCCCCN1C(=O)CC[C@@H]1/C=C/[C@@H](OC(=O)Cc1ccc(COC(=O)N[C@@H](CC(C)C)C(=O)N[C@@H](CCCNC(=N)N)C(=O)Nc2ccc(CO[14C](=O)NCCCC(O)(P(=O)(O)O)P(=O)(O)O)cc2)cc1)C(F)(F)c1ccccc1
Drug uptake (Liver [1]): 0.27 %ID | Drug uptake (Spleen [2]): 0.086 %ID | Drug uptake (Brain [3]): 0.014 %ID | Activity (Rattus norvegicus [4]): Non-Toxic | Drug uptake (Kidney [5]): 0.013 %ID | Drug uptake (Kidney [6]): 0.02 %ID | Drug uptake (Heart [7]): 0.017 %ID | Drug uptake (Liver [8]): 7.03 %ID | Drug uptake (Bone [9]): 5.52 %ID | Activity (Rattus norvegicus [10]): Non-Toxic | Drug uptake (Bone [11]): 2.52 %ID | Drug uptake (Bone [12]): 2.44 %ID | Drug uptake (Spleen [13]): 0.23 %ID | Drug uptake (Liver [14]): 0.61 %ID | Drug uptake (Kidney [15]): 0.11 %ID | Drug uptake (Liver [16]): 0.1 %ID | Drug uptake (Heart [17]): 0.009 %ID | Drug uptake (Brain [18]): 0.012 %ID | Drug uptake (Spleen [19]): 0.05 %ID | Drug uptake (Kidney [20]): 0.0092 %ID | Drug uptake (Liver [21]): 2.5 %ID | Drug uptake (Spleen [22]): 0.039 %ID | Drug uptake (Bone [23]): 3.51 %ID | Drug uptake (Spleen [24]): 0.34 %ID | Drug uptake (Bone [25]): 4.63 %ID | Drug uptake (Kidney [26]): 0.047 %ID
